Assay [1] concerns MDA-MB-231. Kind of assay: Cytotoxicity against human MDA-MB-231 cells assessed as reduction in cell viability at 30 uM after 48 hrs under normoxic condition by MTT assay. Type of assay: functional, cell-based. In a few lines: (§1)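 Cells plated at 1 × 10^4/well and exposed to test agents at 30, 100 and 300 μM for 48 h, in normoxia (20% O2) or hypoxia (0.1% O2). Viability is expressed relative to untreated control set at 100%, as mean ± SEM of three experiments.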

Assay [2] is described as follows: Gpx-like activity of the compound assessed as GSH-mediated H2O2 reduction by measuring NADPH consumption measured within 100 secs by UV spectroscopic analysis. Type of assay: functional. In a few lines: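 NADPH-coupled GPx assay with GSH as substrate and H2O2 as oxidant, with glutathione reductase. Initial conditions: NADPH 0.6 mM, GSH 2.0 mM, H2O2 5 mM, GR 8 units/mL, catalyst 0.2 mM, pH 7.4 phosphate buffer, room temperature. Read-out is the absorbance decrease at 340 nm from NADPH consumption. Mean ± SD of three experiments.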

The subject of assay [3] is PC-3. Kind of assay: Cytotoxicity against human PC3 cells assessed as reduction in cell viability at 300 uM after 48 hrs under normoxic condition by MTT assay. In kind it is functional, cell-based. Summed up:
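PC3 human prostate cancer cells seeded at 1 × 10^4/well and exposed for 48 h under normoxia (20% O2). The same run also used hypoxia (0.1% O2). Compounds tested at 30, 100 and 300 μM. Viability is expressed relative to untreated control set at 100%. Mean ± SEM of three experiments.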

Assay [4] relates to HT-29. The assay is described as follows: Cytotoxicity against human HT-29 cells assessed as reduction in cell viability at 30 to 300 uM after 48 hrs under hypoxic condition by MTT assay. Type of assay: functional, cell-based. Summed up:
as §1

Assay [5] is described as follows: Gpx-like activity of the compound assessed as H2O2 reduction by measuring DTT oxidation measured within 35 mins by 1H-NMR analysis. In kind it is functional. In a few lines:
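Oxidation of reduced DTT followed by 1H NMR, with DTTred and DTTox populations taken from signal integration. Catalyst loading 10%. Control run without catalyst, with (PhSe)2 as a standard comparator. T50 is the time to halve the initial DTTred. Mean ± SD of three separate experiments.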

The test system of assay [6] is HT-29. Kind of assay: Cytotoxicity against human HT-29 cells assessed as reduction in cell viability at 30 to 300 uM after 48 hrs under normoxic condition by MTT assay. Type of assay: functional, cell-based. In a few lines:
as §1

For another assay, the target named is Carbonic anhydrase 9 (Homo sapiens, UniProt Q16790).
Assay [7] concerns MDA-MB-231. The assay is described as follows: Cytotoxicity against human MDA-MB-231 cells assessed as reduction in cell viability at 30 to 100 uM after 48 hrs under normoxic condition by MTT assay. In kind it is functional, cell-based. Summed up: as §1
Assay [8] has as its system MDA-MB-231. Kind of assay: Cytotoxicity against human MDA-MB-231 cells assessed as reduction in cell viability at 300 uM after 48 hrs under hypoxic condition by MTT assay. Type of assay: functional, cell-based. Summed up:
as §1

In assay [9] the test system is MDA-MB-231. Kind of assay: Cytotoxicity against human MDA-MB-231 cells assessed as reduction in cell viability at 300 uM after 48 hrs under normoxic condition by MTT assay. Type of assay: functional, cell-based. In a few lines:
as §1

Assay [10] relates to PC-3. The assay is described as follows: Cytotoxicity against human PC3 cells assessed as reduction in cell viability at 30 to 300 uM after 48 hrs under normoxic condition by MTT assay. In kind it is functional, cell-based. Summed up:
as §1

The subject of assay [11] is MDA-MB-231. The assay is described as follows: Cytotoxicity against human MDA-MB-231 cells assessed as reduction in cell viability at 30 to 100 uM after 48 hrs under hypoxic condition by MTT assay. In kind it is functional, cell-based. In a few lines:
as §1

Assay [12] has as its system PC-3. Kind of assay: Cytotoxicity against human PC3 cells assessed as reduction in cell viability at 30 to 300 uM after 48 hrs under hypoxic condition by MTT assay. In kind it is functional, cell-based. Summed up:
as §1

Each structure is given as a SMILES string. Calls of active or inactive are those of the source. No cut-off for these calls is given here.

In the case of `NS(=O)(=O)c1ccc(NC(=O)Nc2ccc(F)cc2)cc1`, the outcome in the assay with MDA-MB-231 [1], in the assay with PC-3 [3], with HT-29 [4] and in the assay with HT-29 [6] was Active. The result in [2] and in assay [5] was inactive.
Compound `NS(=O)(=O)c1ccc(NC(=[Se])Nc2ccccc2F)cc1` yielded a Ki on Carbonic anhydrase 9 of 5.8 nM.
For `NS(=O)(=O)c1ccc(CCNC(=[Se])Nc2ccccc2F)cc1`, the outcome in the assay with MDA-MB-231 [7], in the assay with HT-29 [4], in the assay with MDA-MB-231 [11] and with HT-29 [6] was inactive. The outcome in the assay on MDA-MB-231 [8], in the assay on MDA-MB-231 [9], in the assay with PC-3 [10] and in the assay with PC-3 [12] was Active. This compound showed a Ki on Carbonic anhydrase 9 of 8.7 nM.
Compound `NS(=O)(=O)c1ccc(CCNC(=[Se])Nc2ccc(Br)cc2)cc1` yielded an inhibitory constant (Ki) on Carbonic anhydrase 9 of 4.8 nM.
The same measure, in the same setting: to `NS(=O)(=O)c1cccc(NC(=[Se])Nc2ccccc2)c1` belongs 330 nM; to `NS(=O)(=O)c1ccc(NC(=[Se])Nc2cccc(C(F)(F)F)c2)cc1`, 15.9 nM; to `NS(=O)(=O)c1ccc(CCNC(=[Se])Nc2ccc3ccccc3c2)cc1`, 93.1 nM.
For the compound `NS(=O)(=O)c1ccc(CCNC(=[Se])Nc2cccc(C(F)(F)F)c2)cc1`, the Ki on Carbonic anhydrase 9 is 5.8 nM.
Take `NS(=O)(=O)c1ccc(NC(=[Se])Nc2ccc(F)cc2)cc1`: the outcome (in the assay on MDA-MB-231 [1]; in assay [2]; in the assay with PC-3 [10]; with PC-3 [12]; in assay [5]) was Active. In addition, on Carbonic anhydrase 9, the Ki was found to be 63 nM. Besides, the result in the assay with HT-29 [4] and in the assay on HT-29 [6] was inactive.
`NS(=O)(=O)c1ccc(NC(=S)Nc2ccc(F)cc2)cc1`: the result in assay [2] and in assay [5] was inactive. For the same compound, the Ki at Carbonic anhydrase 9 was found to be 32.1 nM.
In the case of `NS(=O)(=O)c1cccc(NC(=[Se])Nc2ccc(F)cc2)c1`, on Carbonic anhydrase 9, the Ki came to 97.8 nM.
Same read-out and setting: with `COc1ccccc1NC(=[Se])NCCc1ccc(S(N)(=O)=O)cc1` the figure was 3.1 nM.
Take `NS(=O)(=O)c1ccc(NC(=[Se])Nc2ccccc2Cl)cc1`: the Ki on Carbonic anhydrase 9 was determined as 3.9 nM.
The compound `NS(=O)(=O)c1ccc(CCNC(=[Se])Nc2ccccc2)cc1` had a Ki at Carbonic anhydrase 9 of 5.3 nM.
Still for that read-out and setting: to `NS(=O)(=O)c1ccc(NC(=[Se])Nc2ccccc2)cc1` belongs 78.9 nM.
For the compound `NS(=O)(=O)c1ccc(CCNC(=[Se])Nc2ccc(I)cc2)cc1`, the outcome in the assay on MDA-MB-231 [7], with MDA-MB-231 [8], in the assay with MDA-MB-231 [9], in the assay on PC-3 [10], in the assay on HT-29 [4] and in the assay on MDA-MB-231 [11] was inactive. Besides, the result with PC-3 [12] and in the assay with HT-29 [6] was inactive. Further, the Ki at Carbonic anhydrase 9 came out at 54.9 nM.
Take `NS(=O)(=O)c1ccc(CCNC(=[Se])Nc2ccccc2Cl)cc1`: the Ki at Carbonic anhydrase 9 worked out at 4.8 nM.

(Values after ChEMBL document CHEMBL4190361, “Discovery of New Selenoureido Analogues of 4-(4-Fluorophenylureido)benzenesulfonamide as Carbonic Anhydrase Inhibitors” (ACS Med Chem Lett, 2017).)
